Experimental data published in ChEMBL document CHEMBL3286129, “Optimization of peptidomimetic boronates bearing a P3 bicyclic scaffold as proteasome inhibitors” (Eur J Med Chem, 2014).
Active and inactive are the calls of the source. The rule behind the calls is not given here.

What was measured:
TK-10 = assay: Growth inhibition of human TK10 cells; format: functional
SR = assay: Growth inhibition of human SR cells; format: functional
[1] = Growth inhibition of human OVCAR4 cells; format: functional
Chymotrypsinogen A = Chymotrypsinogen A (Bos taurus, UniProt P00766); assay: Inhibition of bovine pancreatic alpha-chymotrypsin using Suc-Leu-Leu-Val-Tyr-AMC as substrate by fluorescence assay; conditions: read-out: Ki
Method in brief: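 Enzyme incubated at 20 °C in 50 mM Tris pH 8.0, 100 mM NaCl, 5 mM EDTA, 7.5% DMSO with varied inhibitor concentrations. Substrate hydrolysis followed for 10 min. Ki from progress curves; mean of three determinations.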

Malme-3M = assay: Growth inhibition of human MALME-3M cells; format: functional
HOP-62 = assay: Growth inhibition of human HOP62 cells; format: functional
[2] = Cytotoxicity against human prostate cancer cells assessed as cell growth at 10 uM relative to control; format: functional; conditions: Cancer cell lines, read-out: Activity
Method in brief: (§1)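 Single-concentration screen against a panel of human cancer cell lines. Each value is the mean percent growth across the cell lines of that tumour subpanel.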

[3] = Growth inhibition of human BT549 cells; format: functional
[4] = target: T1, Proteasome Macropain subunit MB1 (Homo sapiens) (UniProt P28074); assay: Inhibition of chymotrypsin-like activity of 20S proteasome in human erythrocytes using Suc-Leu-Leu-Val-Tyr-AMC as substrate at 20 uM by fluorescence assay relative to control
T1 sequence (whole entry): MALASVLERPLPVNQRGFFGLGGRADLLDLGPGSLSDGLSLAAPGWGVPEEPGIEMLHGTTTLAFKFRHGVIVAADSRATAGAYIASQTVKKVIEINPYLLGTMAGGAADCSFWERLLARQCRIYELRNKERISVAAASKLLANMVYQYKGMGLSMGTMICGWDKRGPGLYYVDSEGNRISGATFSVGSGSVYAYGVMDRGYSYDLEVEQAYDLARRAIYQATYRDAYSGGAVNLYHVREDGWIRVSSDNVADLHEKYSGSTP
Method in brief: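 Single inhibitor concentration, equivalent DMSO as negative control. AMC fluorescence read at ex 380/em 460 nm; percent inhibition of ChT-L activity.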

[5] = Cytotoxicity against human breast cancer cells assessed as cell growth at 10 uM relative to control; format: functional; conditions: Cancer cell lines, read-out: Activity; method in brief: as §1
[6] = Growth inhibition of human NCI-ADR-RES cells; format: functional
[7] = Growth inhibition of human HOP92 cells; format: functional
[8] = target: T2, Proteasome Macropain subunit MB1 (Homo sapiens, UniProt P28074); assay: Inhibition of chymotrypsin-like activity of 20S proteasome in human erythrocytes using Suc-Leu-Leu-Val-Tyr-AMC as substrate by fluorescence assay; conditions: read-out: Ki
T2 sequence (P28074 whole entry): T1 sequence (whole entry)

[9] = Cytotoxicity against human NSCLC cells assessed as cell growth at 10 uM relative to control; format: functional; conditions: read-out: Activity; method in brief: as §1
[10] = Growth inhibition of human OVCAR3 cells; format: functional; conditions: OVCAR-3
HT-29 = assay: Growth inhibition of human HT-29 cells; format: functional
[11] = Cytotoxicity against human leukemia cells assessed as cell growth at 10 uM relative to control; format: functional; conditions: read-out: Activity; method in brief: as §1
SK-MEL-5 = assay: Growth inhibition of human SK-MEL-5 cells; format: functional
[12] = Growth inhibition of human UO31 cells; format: functional; conditions: UO-31
[13] = Growth inhibition of human MOLT4 cells; format: functional
NCI-H226 = assay: Growth inhibition of human NCI-H226 cells; format: functional
[14] = Growth inhibition of human LOXIMVI cells; format: functional; conditions: LOX IMVI
SNB-75 = assay: Growth inhibition of human SNB75 cells; format: functional
786-0 = assay: Growth inhibition of human 786-0 cells; format: functional
COLO 205 = assay: Growth inhibition of human COLO205 cells; format: functional
NCI-H522 = assay: Growth inhibition of human NCI-H522 cells; format: functional
[15] = target: Proteasome Macropain subunit (Homo sapiens) (UniProt P49721); assay: Inhibition of trypsin-like activity of 20S proteasome in human erythrocytes using Boc-Leu-Arg-Arg-AMC as substrate by fluorescence assay; format: cell-based
Method in brief: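 Human 20S proteasome 0.0025 mg/mL at 30 °C in 50 mM Tris pH 7.4, 50 mM NaCl, 0.5 mM EDTA, 0.03% SDS, 7.5% DMSO. Varied inhibitor concentrations; AMC release monitored continuously for 10 min, ex 380/em 460 nm. Ki derived from progress-curve IC50 fit.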

[16] = Growth inhibition of human UACC257 cells; format: functional
NCI-H460 = assay: Growth inhibition of human NCI-H460 cells; format: functional
MCF7 = assay: Growth inhibition of human MCF7 cells; format: functional
IGROV-1 = assay: Growth inhibition of human IGROV1 cells; format: functional
[17] = read-out: LC50 (the source's name)

Sequence of Proteasome Macropain subunit (Homo sapiens) (P49721 whole entry): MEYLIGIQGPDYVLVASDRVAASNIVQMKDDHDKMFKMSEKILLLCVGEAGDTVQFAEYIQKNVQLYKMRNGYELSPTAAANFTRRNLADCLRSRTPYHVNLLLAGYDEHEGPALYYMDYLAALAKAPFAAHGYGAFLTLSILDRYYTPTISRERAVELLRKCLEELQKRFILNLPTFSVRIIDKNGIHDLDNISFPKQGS

SMILES: CC(C)C[C@H](NC(=O)Cn1ccc2ccc(Br)cc2c1=O)B(O)O
- GI50 (TK-10): 0.65 µM
- LC50 (TK-10): > 100 µM
- TGI (TK-10): 7.22 µM
- GI50 (SR): 0.27 µM
- TGI (SR): 12.2 µM
- CC50 (SR; [17]): > 100 µM
- GI50 ([1]; OVCAR-4): 4.94 µM
- TGI ([1]; OVCAR-4): > 100 µM
- CC50 ([1]; OVCAR-4, read-out: LC50 (the source's name)): > 100 µM
- Ki (Chymotrypsinogen A): 0.29 µM
- GI50 (Malme-3M): 4.31 µM
- TGI (Malme-3M): > 100 µM
- CC50 (Malme-3M; [17]): > 100 µM
- GI50 (HOP-62): 4.94 µM
- TGI (HOP-62): 27.6 µM
- CC50 (HOP-62; [17]): > 100 µM
- growth at 10 µM [2]: 42.9%
- GI50 ([3]; BT-549): 0.44 µM
- TGI ([3]; BT-549): 2.65 µM
- CC50 ([3]; BT-549, read-out: LC50 (the source's name)): > 100 µM
- inhibition [4]: > 40%
- growth at 10 µM [5]: 2.23%
- GI50 [6]: 21.5 µM
- LC50 [6]: > 100 µM
- TGI [6]: > 100 µM
- GI50 ([7]; HOP-92): 2.56 µM
- TGI ([7]; HOP-92): 8.7 µM
- CC50 ([7]; HOP-92, read-out: LC50 (the source's name)): > 100 µM
- Ki [8]: 0.053 µM
- growth at 10 µM [9]: 22%
- GI50 [10]: 0.6 µM
- LC50 (concentration killing 50% of cells) [10]: > 100 µM
- TGI [10]: 3.95 µM
- GI50 (HT-29): 0.73 µM
- LC50 (HT-29): > 100 µM
- TGI (HT-29): 5.52 µM
- growth at 10 µM [11]: 0.57%
- GI50 (SK-MEL-5): 0.8 µM
- LC50 (concentration killing 50% of cells) (SK-MEL-5): 7.88 µM
- TGI (SK-MEL-5): 2.65 µM
- GI50 [12]: 1.61 µM
- LC50 [12]: 61.6 µM
- TGI [12]: 11.1 µM
- GI50 ([13]; MOLT-4): 0.3 µM
- TGI ([13]; MOLT-4): 1.57 µM
- CC50 ([13]; MOLT-4, read-out: LC50 (the source's name)): > 100 µM
- GI50 (NCI-H226): 0.47 µM
- TGI (NCI-H226): 1.84 µM
- CC50 (NCI-H226; [17]): 5.39 µM
- GI50 [14]: 0.43 µM
- TGI [14]: 1.85 µM
- CC50 [14, 17]: 7.21 µM
- GI50 (SNB-75): 2.13 µM
- LC50 (SNB-75): 63.3 µM
- TGI (SNB-75): 9.09 µM
- GI50 (786-0): 4.06 µM
- TGI (786-0): > 100 µM
- CC50 (786-0; [17]): > 100 µM
- GI50 (COLO 205): 2.83 µM
- TGI (COLO 205): > 100 µM
- CC50 (COLO 205; [17]): > 100 µM
- GI50 (NCI-H522): 0.59 µM
- LC50 (NCI-H522): 9.06 µM
- TGI (NCI-H522): 2.54 µM
- inhibition [15]: inactive
- GI50 ([16]; UACC-257): 0.94 µM
- TGI ([16]; UACC-257): 4.51 µM
- CC50 ([16]; UACC-257, read-out: LC50 (the source's name)): > 100 µM
- GI50 (NCI-H460): 5.58 µM
- LC50 (NCI-H460): > 100 µM
- TGI (NCI-H460): 36.8 µM
- GI50 (MCF7): 0.42 µM
- TGI (MCF7): > 100 µM
- CC50 (MCF7; [17]): > 100 µM
- GI50 (IGROV-1): 6.16 µM
- LC50 (IGROV-1): > 100 µM
- TGI (IGROV-1): 46.9 µM
